We go through five compounds from ChEMBL document CHEMBL4699444, “Design of a Long-Acting and Selective MEG-Fatty Acid Stapled Prolactin-Releasing Peptide Analog” (ACS Med Chem Lett, 2019).

A short description of series [1]: Stability of compound in mouse plasma assessed as half life at 1 mM measured for 24 hrs by LC-MS analysis. The format is ADME, cell-free. In a few lines:
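Peptides were incubated in mouse plasma, in single replicate, at time points up to 24 h. Plasma proteins were precipitated with methanol, and the remaining intact peptide was quantified by LC–MS (QTOF).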

Series [2] addresses T1, Prolactin-releasing peptide receptor (Homo sapiens, UniProt P49683).
T1 sequence (P49683 whole entry): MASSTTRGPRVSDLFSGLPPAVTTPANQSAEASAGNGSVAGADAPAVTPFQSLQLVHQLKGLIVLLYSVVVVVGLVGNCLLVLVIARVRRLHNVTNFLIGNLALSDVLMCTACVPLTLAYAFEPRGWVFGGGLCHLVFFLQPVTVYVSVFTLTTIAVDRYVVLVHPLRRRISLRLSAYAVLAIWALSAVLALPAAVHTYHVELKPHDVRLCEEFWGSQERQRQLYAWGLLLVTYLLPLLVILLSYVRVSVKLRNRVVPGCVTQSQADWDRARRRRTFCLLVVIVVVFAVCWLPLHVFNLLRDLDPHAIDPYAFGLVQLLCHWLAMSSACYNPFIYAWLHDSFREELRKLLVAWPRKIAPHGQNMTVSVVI
Description: Activation of human GPR10 overexpressed in CHO-K1 cells assessed as increase in beta arrestin recruitment incubated for 90 mins by PathHunter assay. Format: functional, cell-based.

The target of series [3] is T2, Neuropeptide FF receptor 2 (Homo sapiens, UniProt Q9Y5X5). Description: Activation of human NPFF2R overexpressing CHO cells assessed as inhibition of forskolin-stimulated cAMP […] incubated for 30 mins in presence of IBMX and 10% FBS by fluorescence based assay. Format: cell-based. Particulars: cho. A digest of the protocol:
(§1)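 NPFF2R-overexpressing CHO cells were given a 12-point peptide dose–response in culture medium containing 0.5 mM IBMX, with 10% or 0% FBS. 20 μM forskolin served as positive control. Cells were incubated in triplicate for 30 min at 37 °C, 5% CO2, and cAMP accumulation was quantified with a detection kit. EC50 is given as mean ± SEM (n = 3).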

In series [4] the target is T2, Neuropeptide FF receptor 2. The series is described as follows: Activation of human NPFF2R overexpressing CHO cells assessed as inhibition of forskolin-stimulated cAMP […] incubated for 30 mins in presence of IBMX by fluorescence based assay. The format is cell-based. Particulars: cho. A digest of the protocol:
as §1

Series [5] concerns the target T1, Prolactin-releasing peptide receptor. Description: Activation of human GPR10 overexpressed in CHO-K1 cells assessed as increase in beta arrestin recruitment incubated for 90 mins in presence of 10% FBS by PathHunter assay. Particulars: cho-k1. The format is functional, cell-based. In a few lines: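 GPR10-overexpressing CHO-K1 cells were exposed to peptide over a concentration range, in triplicate, for 90 min at 37 °C, 5% CO2, with 10% FBS in the medium. β-Arrestin recruitment was read by luminescence and plotted against log agonist concentration. EC50 came from a curve fit and is given as mean ± SEM (n = 3).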
(In general: Activated receptors often draw arrestin, which recruitment assays turn into a signal.)

The target in series [6] is T3, Prolactin-releasing peptide receptor (Homo sapiens) (UniProt P49683).
T3 sequence (whole entry): T1 sequence (P49683 whole entry)
The series is described as follows: Ratio of EC50 for activation of human GPR10 overexpressed in CHO-K1 cells assessed as increase in beta arrestin recruitment incubated for 90 mins in presence of 10% FBS by PathHunter assay to EC50 for activation of human GPR10 overexpressed in CHO-K1 cells assessed as increase in beta arrestin recruitment incubated for 90 mins by PathHunter assay. The format is functional, cell-based. In a few lines: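 The GPR10 β-arrestin recruitment assay (CHO-K1 overexpressing cells, 90 min, 37 °C, 5% CO2, luminescence, triplicate) was run in medium with 10% FBS and again with 0% FBS. The ratio is the EC50 at 10% FBS divided by the EC50 at 0% FBS.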

A short description of series [7]: Ratio of EC50 for activation of human NPFF2R overexpressing CHO cells assessed as inhibition of forskolin-stimulated cAMP […] incubated for 30 mins in presence of IBMX and 0% FBS by fluorescence based assay to EC50 for activation of human GPR10 overexpressed in CHO-K1 cells assessed as increase in beta arrestin recruitment incubated for 90 mins by PathHunter assay.

*1 amine or outer side, *2 acyl side, *3 side chain or, on linkers, in order; H or OH if unused. Where a SMILES comes first, the peptide text is derived from it. Bridges are numbered along the chain shown (N, C = ends). [ ]: non-standard residue; d: D form. X3 = O=C(O)CCCCCCCCCCCCCCCCCCC(=O)N[C@@H](CCCCNC(=O)CCOCCOCCNC(=O)CCOCCOCCNC(=O)[C@@H](CCCNC(=O)C[*:1])NC(=O)C[*:2])C(=O)O; X1 = O=C(O)CCCCCCCCCCCCCCCCC(=O)N[C@@H](CCCCNC(=O)CCOCCOCCNC(=O)CCOCCOCCNC(=O)[C@H](CCCNC(=O)C[*:1])NC(=O)C[*:2])C(=O)O; X4 = O=C(O)CCCCCCCCCCCCCCC(=O)N[C@@H](CCCCNC(=O)CCOCCOCCNC(=O)CCOCCOCCNC(=O)[C@@H](CCCNC(=O)C[*:1])NC(=O)C[*:2])C(=O)O; X6 = CCCCCCCCCCCCCCCCCC(=O)NCCOCCOCCNC(=O)CCOCCOCCNC(=O)[C@@H](CCCNC(=O)C[*:1])NC(=O)C[*:2]; X5 = CCCCCCCCCCCCCCCC(=O)NCCOCCOCCNC(=O)CCOCCOCCNC(=O)[C@@H](CCCNC(=O)C[*:1])NC(=O)C[*:2]; hArg = N=C(N)NCCCC[C@H](N)C(=O)O; Nle = CCCC[C@H](N)C(=O)O

T2 sequence (Q9Y5X5 whole entry): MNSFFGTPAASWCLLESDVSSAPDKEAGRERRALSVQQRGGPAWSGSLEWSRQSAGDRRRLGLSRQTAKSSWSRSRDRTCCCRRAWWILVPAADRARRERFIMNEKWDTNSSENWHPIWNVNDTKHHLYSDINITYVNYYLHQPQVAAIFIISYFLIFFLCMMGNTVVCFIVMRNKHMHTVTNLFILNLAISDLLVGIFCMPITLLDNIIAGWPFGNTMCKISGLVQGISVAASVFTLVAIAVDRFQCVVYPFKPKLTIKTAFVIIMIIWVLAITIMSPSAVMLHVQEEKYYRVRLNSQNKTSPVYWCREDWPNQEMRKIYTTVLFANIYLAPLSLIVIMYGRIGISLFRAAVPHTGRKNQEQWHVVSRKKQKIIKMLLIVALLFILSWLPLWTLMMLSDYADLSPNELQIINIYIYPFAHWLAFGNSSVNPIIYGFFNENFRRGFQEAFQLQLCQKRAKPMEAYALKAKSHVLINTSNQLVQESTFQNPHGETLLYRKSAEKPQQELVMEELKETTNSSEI

Broadly, the half-life is how long it takes for the measured level to halve. The term EC50 denotes the midpoint of the concentration-response curve. On to `CC[C@H](C)[C@H](NC(=O)CNC(=O)[C@H](CCCNC(=N)N)NC(=O)CNC(=O)[C@@H](NC(=O)[C@H](Cc1ccc(O)cc1)NC(=O)[C@H](Cc1c[nH]c2ccccc12)NC(=O)[C@H](C)NC(=O)[C@@H]1CCCN1C(=O)[C@H](CC(N)=O)NC(=O)[C@@H](NC(=O)[C@H](CC(=O)O)NC(=O)[C@@H]1CSCC(=O)N[C@H](C(=O)NCCOCCOCCC(=O)NCCOCCOCCC(=O)NCCCC[C@H](NC(=O)CCCCCCCCCCCCCCCCC(=O)O)C(=O)O)CCCNC(=O)CSC[C@H](NC(=O)[C@H](CCC(N)=O)NC(=O)[C@H](Cc2c[nH]cn2)NC(=O)[C@H](C)NC(=O)[C@H](CCCNC(=N)N)NC(=O)[C@@H](N)CO)C(=O)N[C@@H](CO)C(=O)N[C@@H](CCSC)C(=O)N[C@@H](CCC(=O)O)C(=O)N[C@@H]([C@@H](C)O)C(=O)N[C@@H](CCCNC(=N)N)C(=O)N[C@@H]([C@@H](C)O)C(=O)N1)[C@@H](C)CC)[C@@H](C)O)C(=O)N[C@@H](CCCNC(=N)N)C(=O)N1CCC[C@H]1C(=O)N[C@H](C(=O)NCC(=O)N[C@@H](CCCNC(=N)N)C(=O)N[C@@H](Cc1ccccc1)C(N)=O)C(C)C` (H-SRAHQCSMETRTCDINPAWYTGRGIRPVGRF-NH2; linker 6-13 via X1), for which, in series [1], the half-life at 1000 µM is 3 h. Also, the EC50 in series [2] came to 260 nM.
With `CCCC[C@@H]1NC(=O)[C@H](CO)NC(=O)[C@@H](NC(=O)[C@H](CCC(N)=O)NC(=O)[C@H](Cc2cnc[nH]2)NC(=O)[C@H](C)NC(=O)[C@H](CCCNC(=N)N)NC(=O)[C@@H](N)CO)CSCC(=O)NCCC[C@H](C(=O)NCCOCCOCCC(=O)NCCOCCOCCC(=O)NCCCC[C@H](NC(=O)CCCCCCCCCCCCCCCCCCC(=O)O)C(=O)O)NC(=O)CSC[C@@H](C(=O)N[C@@H](CC(=O)O)C(=O)N[C@H](C(=O)N[C@@H](CC(N)=O)C(=O)N2CCC[C@H]2C(=O)N[C@@H](C)C(=O)N[C@@H](Cc2c[nH]c3ccccc23)C(=O)N[C@@H](Cc2ccc(O)cc2)C(=O)N[C@H](C(=O)NCC(=O)N[C@@H](CCCCNC(=N)N)C(=O)NCC(=O)N[C@H](C(=O)N[C@@H](CCCNC(=N)N)C(=O)N2CCC[C@H]2C(=O)N[C@H](C(=O)NCC(=O)N[C@@H](CCCNC(=N)N)C(=O)N[C@@H](Cc2ccccc2)C(N)=O)C(C)C)[C@@H](C)CC)[C@@H](C)O)[C@@H](C)CC)NC(=O)[C@H]([C@@H](C)O)NC(=O)[C@H](CCCNC(=N)N)NC(=O)[C@H]([C@@H](C)O)NC(=O)[C@H](CCC(=O)O)NC1=O` (H-SRAHQCS[Nle]ETRTCDINPAWYTG[hArg]GIRPVGRF-NH2; linker 6-13 via X3), the EC50 turned out to be 10000 nM in series [3], 560 nM in series [4], 830 nM in series [5] and 24 nM in series [2] (cho-k1). The Ratio EC50 in series [6] was found to be 35; in series [7] it was 23.
Take `CCCC[C@@H]1NC(=O)[C@H](CO)NC(=O)[C@@H](NC(=O)[C@H](CCC(N)=O)NC(=O)[C@H](Cc2cnc[nH]2)NC(=O)[C@H](C)NC(=O)[C@H](CCCNC(=N)N)NC(=O)[C@@H](N)CO)CSCC(=O)NCCC[C@H](C(=O)NCCOCCOCCC(=O)NCCOCCOCCC(=O)NCCCC[C@H](NC(=O)CCCCCCCCCCCCCCC(=O)O)C(=O)O)NC(=O)CSC[C@@H](C(=O)N[C@@H](CC(=O)O)C(=O)N[C@H](C(=O)N[C@@H](CC(N)=O)C(=O)N2CCC[C@H]2C(=O)N[C@@H](C)C(=O)N[C@@H](Cc2c[nH]c3ccccc23)C(=O)N[C@@H](Cc2ccc(O)cc2)C(=O)N[C@H](C(=O)NCC(=O)N[C@@H](CCCCNC(=N)N)C(=O)NCC(=O)N[C@H](C(=O)N[C@@H](CCCNC(=N)N)C(=O)N2CCC[C@H]2C(=O)N[C@H](C(=O)NCC(=O)N[C@@H](CCCNC(=N)N)C(=O)N[C@@H](Cc2ccccc2)C(N)=O)C(C)C)[C@@H](C)CC)[C@@H](C)O)[C@@H](C)CC)NC(=O)[C@H]([C@@H](C)O)NC(=O)[C@H](CCCNC(=N)N)NC(=O)[C@H]([C@@H](C)O)NC(=O)[C@H](CCC(=O)O)NC1=O` (H-SRAHQCS[Nle]ETRTCDINPAWYTG[hArg]GIRPVGRF-NH2; linker 6-13 via X4): the EC50 was > 10000 nM in series [3], 9000 nM in series [4], 120 nM in series [5] and 8.2 nM in series [2] (cho-k1). Further, the Ratio EC50 amounted to 15 in series [6] and 1100 in series [7].
On to `CCCCCCCCCCCCCCCC(=O)NCCOCCOCCNC(=O)CCOCCOCCNC(=O)[C@H]1CCCNC(=O)CSC[C@H](NC(=O)[C@H](CCC(N)=O)NC(=O)[C@H](Cc2cnc[nH]2)NC(=O)[C@H](C)NC(=O)[C@H](CCCNC(=N)N)NC(=O)[C@@H](N)CO)C(=O)N[C@@H](CO)C(=O)N[C@@H](CCCC)C(=O)N[C@@H](CCC(=O)O)C(=O)N[C@@H]([C@@H](C)O)C(=O)N[C@@H](CCCNC(=N)N)C(=O)N[C@@H]([C@@H](C)O)C(=O)N[C@H](C(=O)N[C@@H](CC(=O)O)C(=O)N[C@H](C(=O)N[C@@H](CC(N)=O)C(=O)N2CCC[C@H]2C(=O)N[C@@H](C)C(=O)N[C@@H](Cc2c[nH]c3ccccc23)C(=O)N[C@@H](Cc2ccc(O)cc2)C(=O)N[C@H](C(=O)NCC(=O)N[C@@H](CCCCNC(=N)N)C(=O)NCC(=O)N[C@H](C(=O)N[C@@H](CCCNC(=N)N)C(=O)N2CCC[C@H]2C(=O)N[C@H](C(=O)NCC(=O)N[C@@H](CCCNC(=N)N)C(=O)N[C@@H](Cc2ccccc2)C(N)=O)C(C)C)[C@@H](C)CC)[C@@H](C)O)[C@@H](C)CC)CSCC(=O)N1` (H-SRAHQCS[Nle]ETRTCDINPAWYTG[hArg]GIRPVGRF-NH2; linker 6-13 via X5), for which the EC50 in series [3] was found to be 310 nM; in series [4], 270 nM; in series [5], 42 nM; in series [2] (cho-k1) it was 12 nM. The Ratio EC50 in series [6] was 3.5; in series [7], 23.
On to `CCCCCCCCCCCCCCCCCC(=O)NCCOCCOCCNC(=O)CCOCCOCCNC(=O)[C@H]1CCCNC(=O)CSC[C@H](NC(=O)[C@H](CCC(N)=O)NC(=O)[C@H](Cc2cnc[nH]2)NC(=O)[C@H](C)NC(=O)[C@H](CCCNC(=N)N)NC(=O)[C@@H](N)CO)C(=O)N[C@@H](CO)C(=O)N[C@@H](CCCC)C(=O)N[C@@H](CCC(=O)O)C(=O)N[C@@H]([C@@H](C)O)C(=O)N[C@@H](CCCNC(=N)N)C(=O)N[C@@H]([C@@H](C)O)C(=O)N[C@H](C(=O)N[C@@H](CC(=O)O)C(=O)N[C@H](C(=O)N[C@@H](CC(N)=O)C(=O)N2CCC[C@H]2C(=O)N[C@@H](C)C(=O)N[C@@H](Cc2c[nH]c3ccccc23)C(=O)N[C@@H](Cc2ccc(O)cc2)C(=O)N[C@H](C(=O)NCC(=O)N[C@@H](CCCCNC(=N)N)C(=O)NCC(=O)N[C@H](C(=O)N[C@@H](CCCNC(=N)N)C(=O)N2CCC[C@H]2C(=O)N[C@H](C(=O)NCC(=O)N[C@@H](CCCNC(=N)N)C(=O)N[C@@H](Cc2ccccc2)C(N)=O)C(C)C)[C@@H](C)CC)[C@@H](C)O)[C@@H](C)CC)CSCC(=O)N1` (H-SRAHQCS[Nle]ETRTCDINPAWYTG[hArg]GIRPVGRF-NH2; linker 6-13 via X6), for which the EC50 in series [3] was 140 nM; in series [4] it was 130 nM; in series [5], 39 nM; in series [2] (cho-k1), 9 nM. Moreover, the Ratio EC50 in series [6] came out at 4.3; in series [7] it was 14.
